Screen size: about 290,000 compounds; about 1,600 (0.55%) were called active.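 The calls were made as follows: active = inhibition above the mean of all tested compounds plus 3 SD, set per campaign (cut at about 35% in these data); inactive = the rest.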 Shown is part of a subset that was picked to be rich in actives.
Tested on: Hepatitis C virus NS3 helicase
Assay: HCV NS3 DNA unwinding blockers – biochemical, Cy5 molecular beacon fluorescence, primary screen (AID 1800);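 also: 0% = DMSO wells and 100% = thioflavine S control wells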
Settings: at 10.9 µM, hits give high values
Outline: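 System: Hepatitis C virus NS3 helicase domain fragment enzyme | Reagent: Annealed dual-labelled DNA beacon duplex, ATP-started | Compound dosing: 10.9 µM single point, 0.8% DMSO | Incubation: 1 h reaction at 25 °C, ATP-initiated | Technique: Cy5 fluorescence | Evaluation: Percent inhibition from t60/t0 fluorescence ratio | Benchmarks: Low DMSO, high thioflavine S at 110 µM | Replication: Singlicate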

| SMILES | inhibition |
| --- | --- |
| CCOc1cc(-c2noc(CCCC(=O)NC3CCCCC3)n2)ccc1OC | -0.34% (inactive) |
| Cc1ccc(Nc2c3c(nc4ccccc24)CCC3)cc1 | -35.6% (inactive) |
| COc1cccc(CNC(=O)c2nnn(CC(=O)Nc3cc(Cl)ccc3C)c2N)c1 | 38.7% (active) |
| Brc1ccc(CSc2ccc(-c3ccco3)nn2)cc1 | 3.25% (inactive) |
| CC1Sc2ccc(S(=O)(=O)CCC(=O)NCc3ccccc3Cl)cc2NC1=O (stereo not given) | 8.3% (inactive) |
| Clc1ccccc1CSc1nnc(-c2ccco2)c(-c2ccco2)n1 | 53.8% (active) |
| Cc1cc(NC(=O)CSc2nnc(Nc3ccccc3F)s2)no1 | -0.95% (inactive) |
| COc1ccc(N(C(=O)c2snc(C(N)=O)c2N)C(C(=O)NC2CCCC2)c2ccc(C)o2)c(OC)c1 (stereo not given) | -6.52% (inactive) |
| Cc1cc(C(=O)N/N=C/c2ccccc2[N+](=O)[O-])c(C)o1 | 5.42% (inactive) |
| O=C1C=CC(=O)N1c1ccc(N2CCCCC2)cc1 | 45.2% (active) |
| NC(=O)C1CCN(CC(O)CSc2ccc(F)cc2)CC1 (stereo not given) | 3.59% (inactive) |
| NC(=O)c1nsc(C(=O)N(CCCN2CCOCC2)C(C(=O)NC2CCCCC2)c2ccc(Cl)cc2)c1N (stereo not given) | 13.6% (inactive) |
| CC1=C(C(=O)OCC2CCCCC2)C(c2ccc(F)cc2)NC(=O)N1 (stereo not given) | 0.43% (inactive) |
| COC1=C/C(=C/c2c(N)n3nc(CC(=O)N4CCOCC4)sc3nc2=O)C=CC1=O | 13.6% (inactive) |
| CCOc1ccc(S(=O)(=O)N2CCC(C(=O)NCc3ccccn3)CC2)cc1Cl | 4.14% (inactive) |
| O=C(NC1CCCC1)c1cc(-c2ccccc2)on1 | -12.1% (inactive) |
| O=C(Nc1ccc2nccnc2c1)c1ccco1 | -0.83% (inactive) |
| COC(=O)c1cc(S(=O)(=O)N2CCN(c3cc(C)ccc3C)CC2)c[nH]1 | -25.3% (inactive) |
| N#C/C=C(/c1ccc(F)cc1)N1CCOCC1 | 40.5% (active) |
| COc1cc(/C=C2/C(=O)NN(c3ccc(F)cc3)C2=O)cc([N+](=O)[O-])c1O | 15.7% (inactive) |
| COc1cc2c(cc1OC)C(c1ccccc1Br)NC(=O)C2 (stereo not given) | 1.43% (inactive) |
| COC(=O)CN1C(=O)C(O)=C(C(C)=O)C1c1ccc([N+](=O)[O-])cc1 (stereo not given) | -0.09% (inactive) |
| Cc1cc(C)c2oc(C(=O)Nc3ccc(S(=O)(=O)Nc4nccc(C)n4)cc3)cc(=O)c2c1 | -10.1% (inactive) |

| SMILES | inhibition |
| --- | --- |
| CC(=O)O[C@H]1c2ccccc2-c2ccccc2[C@@H]1OC(C)=O | 13.1% (inactive) |
| Cc1cccc(NC(=O)c2sc3nc4c(c(-c5ccco5)c3c2N)CCC4)c1 | 93% (active) |
| O=c1c2c(-c3ccccc3)ccnc2[nH]n1-c1ccccc1 | 47.7% (active) |
| CN(Cc1ccc(F)cc1)C(=O)COc1ccc2ccccc2c1 | -17.8% (inactive) |
| O=C(Nc1ccccc1C(=O)N1CCCCC1)c1ccco1 | 5.37% (inactive) |
| O=C(CCl)NNc1cccc(Cl)n1 | 60.9% (active) |
| O=C(OCC1O[C@@H](OC(=O)c2cc(O)c(O)c(O)c2)[C@@H](OC(=O)c2cc(O)c(O)c(O)c2)[C@@H](OC(=O)c2cc(O)c(O)c(O)c2)[C@@H]1OC(=O)c1cc(O)c(O)c(O)c1)c1cc(O)c(O)c(O)c1 (stereo not given in full) | 63.6% (active) |
| CCc1ccc(NC(=O)CS(=O)CC(=O)N2CCN(c3ccccc3F)CC2)cc1 (stereo not given) | 8.61% (inactive) |
| CC1(C)NC(=O)N(CCCCSc2ccc(Cl)cc2)C1=O | -1.4% (inactive) |
| CN(C)c1ccc(N/C=C/C(=O)C(F)(F)F)cc1 | 47.6% (active) |
| Nc1c(Cl)cc(-c2csc(N3CCCC3c3nc4cc(Cl)c(Cl)cc4n3CCOCCO)n2)cc1Cl (stereo not given) | -4.48% (inactive) |
| NC(=O)c1sc2nc3c(c(-c4ccccc4)c2c1N)CCC3 | 1.99% (inactive) |
| COc1ccc(CCn2c(=N)c(C(=O)NCC3CCCO3)cc3c(=O)n4cccc(C)c4nc32)cc1OC (stereo not given) | 0.37% (inactive) |
| CC(=O)NN1C(=O)c2ccccc2NC1c1ccccc1 (stereo not given) | -4.55% (inactive) |
| O=C(C[C@H]1C(=O)N(c2ccc(F)c(F)c2)C[C@@H]1Cc1ccccc1)Nc1ccccc1 | -4.71% (inactive) |
| CC(=O)Nc1ccc(NC(=O)CSc2ncnc3c2cnn3Cc2ccccc2)cc1 | -5.31% (inactive) |
| O=C(NC(=S)Nc1ccccc1N1CCCCC1)c1ccc(F)cc1 | 1.82% (inactive) |
| Cc1cccc(-n2ncc(Cl)c(Cl)c2=O)c1 | 10.4% (inactive) |
| Oc1ccc(C2Nc3cccc4cccc(c34)N2)cc1 | 9.35% (inactive) |
| Cc1ccc(S(=O)(=O)NCCSc2ccccc2)cc1[N+](=O)[O-] | -4.6% (inactive) |
| O=C(c1cnc(Cl)c(Cl)c1)N1CCN(S(=O)(=O)c2ccc(F)cc2)CC1 | 5.16% (inactive) |
| Cc1cc2nc3c(=O)n(Cc4ccccc4)c(=O)[nH]c3nc2cc1N | -1.52% (inactive) |
| O=C(N/N=C/c1cc(Cl)cc([N+](=O)[O-])c1O)C(O)(c1ccccc1)c1ccccc1 | 24.1% (inactive) |

| SMILES | inhibition |
| --- | --- |
| COC(=O)c1c(C)[nH]c(C(=O)NCCc2ccc(S(N)(=O)=O)cc2)c1C | -6.64% (inactive) |
| CC(=O)Nc1ccc(Nc2c3ccccc3nc3ccccc23)cc1 | 38.4% (active) |
| COc1ccc(C(=O)Nc2ccccc2C(=O)NCc2ccco2)cc1 | -9.8% (inactive) |
| COc1ccc(CN(C)C(C)C(=O)NC2CCCc3ccccc32)cc1 (stereo not given) | -16.3% (inactive) |
| COC(=O)C1=C(C)N(c2ccc(Br)cc2)C(=O)/C1=C\c1ccco1 | 17.4% (inactive) |
| Cc1ccc(S(=O)(=O)NCCC(=O)Nc2cccc(S(N)(=O)=O)c2)cc1C | -12.2% (inactive) |
| CN(c1ccccc1)c1ccc(/C=c2\s/c(=C(/C#N)C(=O)C(C)(C)C)n(Cc3ccco3)c2=O)cc1 | 37% (active) |
| COc1ccc(NC(=O)CC2C(=O)NC3CCCCC3N2C(=O)c2ccc(F)cc2)cc1 (stereo not given) | -15.6% (inactive) |
| COc1ccc(-n2ncc3c(SCC(=O)NNC(C)=O)ncnc32)cc1 | 5.53% (inactive) |
| COc1ccc(C)cc1NC(=O)NCCCCc1ccccc1 | 2.02% (inactive) |
| Cc1ccccc1/C=C\c1nc(O)c([N+](=O)[O-])c(=O)[nH]1 | 9.37% (inactive) |
| CCOc1cc(C2C(C(=O)c3ccco3)=C(O)C(=O)N2Cc2ccccc2)ccc1O (stereo not given) | 9.26% (inactive) |
| CC(=O)C1=C(O)C(=O)N(c2cccnc2)C1c1ccc([N+](=O)[O-])cc1 (stereo not given) | -3.05% (inactive) |
| CC(=O)Nc1ccc(NC(=O)CCCNC(=O)c2ccc(Cl)cc2)cc1 | -9.29% (inactive) |
| O=[N+]([O-])c1ccc2c(c1)Nc1nc3ccccc3nc1N2 | 3.43% (inactive) |
| O=C(O)c1ccc(/C=N/Nc2nc(N3CCCCC3)nc(N3CCCCC3)n2)cc1 | 3.13% (inactive) |
| O=C(Cc1ccccc1)NC(=S)Nc1ccc(N2CCCCC2)cc1 | -1.95% (inactive) |
| CSc1c(SCc2ccccc2)cnn(Cc2ccccc2)c1=O | 48.3% (active) |
| CC(OC(=O)c1ccccc1N1C(=O)C2C3CCC(C3)C2C1=O)C(=O)c1ccccc1 (stereo not given) | 1.1% (inactive) |
| Cc1cc([N+](=O)[O-])c(-c2ccc(/C=N/n3cnnc3)o2)cc1Cl | 12.9% (inactive) |
| Cc1ccc(OCC(=O)Nc2ccccc2Sc2ccc(Cl)cc2)c([N+](=O)[O-])n1 | -5.04% (inactive) |
| COc1ccc(S(=O)(=O)N(C)CC(=O)N2CCCC2)cc1 | -9.23% (inactive) |
| Cc1ccc(OCc2cc(C(=O)N(C)CCn3ccnc3C)no2)cc1C | -14.7% (inactive) |

| SMILES | inhibition |
| --- | --- |
| COc1ccc(C(=O)C2CCCN(C(=O)c3ccc(OC)o3)C2)c(C)c1 (stereo not given) | -2.85% (inactive) |
| Cc1ccc(-c2n[nH]c(=S)n2/N=C/c2cc3c(cc2[N+](=O)[O-])OCO3)cc1 | 8.58% (inactive) |
| COc1ccc(/C=C/C(=O)c2cc(Br)ccc(=O)c2O)cc1 | 45.2% (active) |
| COc1ccc(OCC(=O)Nc2nnc(-c3ccco3)s2)cc1 | 58.5% (active) |
| Cc1ccc(N=C2NC(=O)/C(=C/C=C/c3ccco3)S2)cc1C | 60.8% (active) |
| Cc1cccc(NC(=O)c2sc3nc(N4CCOCC4)c4c(c3c2N)CCCC4)c1 | 18.7% (inactive) |
| CC(=O)N1CCC(C(=O)Nc2nc(-c3ccccc3)ns2)CC1 | 1.62% (inactive) |
| O=C(C1=C(O)C(=O)N(Cc2ccccc2)C1c1cccnc1)c1ccco1 (stereo not given) | -5.86% (inactive) |
| COCCCNS(=O)(=O)c1cccc(S(=O)(=O)c2cccc(S(=O)(=O)NCCCOC)c2)c1 | 3.55% (inactive) |
| O=c1c(-c2ccccc2Cl)c[nH]n1-c1ccccc1 | 3.07% (inactive) |
| COc1cccc(C2Nc3cccc4cccc(c34)N2)c1 | -11.8% (inactive) |
| CC1=NN(c2ccc(Cl)c(C(=O)O)c2)C(=O)/C1=C/c1ccc(-c2ccccc2[N+](=O)[O-])o1 | 43.5% (active) |
| CN(C)[C@@H]1C(=O)C(C(N)=O)=C(O)[C@@]2(O)C(=O)C3=C(O)c4c(O)ccc(Cl)c4[C@@H](O)[C@H]3C[C@@H]12 | 39.9% (active) |
| Cc1cc(/C=C2/C(=N)N3C(=NC2=O)SN=C3S(C)(=O)=O)c(C)n1-c1ccccc1 | 20% (inactive) |
| CCSc1nsc(NC(=O)Nc2ccccc2OC)n1 | -3.36% (inactive) |
| Cc1ccc(-c2nn(-c3ccccc3)cc2/C=C2\SC(=S)N(CCCCCC(=O)O)C2=O)o1 | 45.9% (active) |
| Cc1cccc(OCC(=O)NCCCNC(=O)c2ccccn2)c1 | 4.84% (inactive) |
| O=C(CCl)NNc1nc(-c2ccccc2)c2cc(Cl)ccc2n1 | 3.47% (inactive) |
| COc1ccccc1N1CCN(C(=O)CCS(=O)(=O)c2ccc3c(c2)NC(=O)C(C)S3)CC1 (stereo not given) | 38.1% (active) |
| CCn1c(C)c(C)c2cc(C(=O)N3CCN(c4cccc(C)c4C)CC3)ccc21 | 2.52% (inactive) |
| COc1cccc(NCCC(=O)c2cccc([N+](=O)[O-])c2)c1 | 2.63% (inactive) |

Reference: PubChem BioAssay AID1800 (The Scripps Research Institute Molecular Screening Center, 2009)
